From ChEMBL document CHEMBL1275379, “Indazolylpyrazolopyrimidine as highly potent B-Raf inhibitors with in vivo activity” (J Med Chem, 2010)
Active and inactive are the calls of the source. The rule behind the calls is not given here.

Experiments:
[1] = target: High affinity nerve growth factor receptor (Homo sapiens) (UniProt P04629); assay: Inhibition of NTRK1 at 1 uM
[2] = target: Mast/stem cell growth factor receptor Kit (Homo sapiens) (UniProt P10721); assay: Inhibition of KIT at 1 uM
[3] = Half life in human liver microsomes; assay type: ADME, Microsome
[4] = target: Protein kinase C delta type (Homo sapiens) (UniProt Q05655); assay: Inhibition of PRKCD at 1 uM
Protein kinase C delta type (Homo sapiens), sequence (Q05655 whole entry, looked up): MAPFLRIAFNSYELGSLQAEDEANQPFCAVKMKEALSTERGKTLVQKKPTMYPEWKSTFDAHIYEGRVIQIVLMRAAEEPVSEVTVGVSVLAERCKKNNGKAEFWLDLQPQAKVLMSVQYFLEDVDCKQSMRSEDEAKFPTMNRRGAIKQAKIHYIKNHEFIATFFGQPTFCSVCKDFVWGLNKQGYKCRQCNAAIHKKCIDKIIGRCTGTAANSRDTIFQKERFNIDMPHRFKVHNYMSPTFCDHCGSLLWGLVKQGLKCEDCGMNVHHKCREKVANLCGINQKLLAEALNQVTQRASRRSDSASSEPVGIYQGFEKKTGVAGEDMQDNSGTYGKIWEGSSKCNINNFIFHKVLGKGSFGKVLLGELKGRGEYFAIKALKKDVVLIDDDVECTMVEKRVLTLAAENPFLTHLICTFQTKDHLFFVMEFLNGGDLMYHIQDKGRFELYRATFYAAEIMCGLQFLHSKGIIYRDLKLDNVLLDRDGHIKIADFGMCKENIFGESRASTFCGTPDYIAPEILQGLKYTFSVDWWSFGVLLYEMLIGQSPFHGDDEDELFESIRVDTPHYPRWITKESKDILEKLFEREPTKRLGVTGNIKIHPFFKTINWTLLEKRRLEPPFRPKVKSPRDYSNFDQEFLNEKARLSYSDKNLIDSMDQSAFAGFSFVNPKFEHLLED

[5] = Volume of distribution at steady state in nude mouse; assay type: ADME, organism-based; conditions: in vivo, read-out: Vdss
Mus musculus [6] = assay: Inhibition of BRAF-mediated ERK phosphorylation in human A375 cells xenografted nude mouse at 10 mg/kg, po QD; assay type: functional, organism-based; design: dose 10 mg/kg; conditions: A-375
Summary of the method: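 Nude mice bearing A375 xenografts received an oral 10 mg/kg dose once daily. Tumours were taken from treated and untreated animals 6 h after the first dose, and ERK phosphorylation in tumour tissue was measured.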

A-375 [7] = assay: Growth inhibition of human A375 cells after 4 days by MTT assay; assay type: functional, cell-based; conditions: A-375, 96 h
[8] = target: Serine/threonine-protein kinase Sgk1 (Homo sapiens) (UniProt O00141); assay: Inhibition of SGK at 1 uM
A-375 [9] = assay: Antitumor activity against human A375 cells xenografted in nude mouse assessed as tumor growth inhibition at 7.5 mg/kg, po; assay type: functional; conditions: read-out: TGI
Summary of the method: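 A375 xenografts in nude mice dosed orally once daily; n = 10 per arm; tumour size measured by caliper at set times; error shown as standard deviation.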

[10] = target: Serine/threonine-protein kinase Nek2 (Homo sapiens) (UniProt P51955); assay: Inhibition of NEK2 at 1 uM
COLO 205 = assay: Antitumor activity against human COLO205 cells xenografted in nude mouse assessed as tumor growth inhibition at 7.5 mg/kg, po; assay type: functional, organism-based; design: dose 7.5 mg/kg
[11] = target: Vascular endothelial growth factor receptor 1 (Homo sapiens) (UniProt P17948); assay: Inhibition of FLT1 at 1 uM
[12] = target: Mitogen-activated protein kinase 14 (Homo sapiens, UniProt Q16539); assay: Inhibition of MAPK14
Mitogen-activated protein kinase 14, sequence (Q16539 whole entry): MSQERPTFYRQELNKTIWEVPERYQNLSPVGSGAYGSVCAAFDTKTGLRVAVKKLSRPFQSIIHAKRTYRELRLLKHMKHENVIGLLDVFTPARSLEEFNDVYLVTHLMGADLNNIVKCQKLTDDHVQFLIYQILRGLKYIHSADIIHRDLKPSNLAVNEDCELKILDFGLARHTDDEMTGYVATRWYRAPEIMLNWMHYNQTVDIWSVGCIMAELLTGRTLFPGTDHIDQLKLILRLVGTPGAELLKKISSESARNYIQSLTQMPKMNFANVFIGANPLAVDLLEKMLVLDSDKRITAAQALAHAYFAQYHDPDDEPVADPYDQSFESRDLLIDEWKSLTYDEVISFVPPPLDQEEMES

Angiopoietin-1 receptor = Angiopoietin-1 receptor (Homo sapiens, UniProt Q02763); conditions: 1 uM
Angiopoietin-1 receptor, sequence (Q02763 whole entry): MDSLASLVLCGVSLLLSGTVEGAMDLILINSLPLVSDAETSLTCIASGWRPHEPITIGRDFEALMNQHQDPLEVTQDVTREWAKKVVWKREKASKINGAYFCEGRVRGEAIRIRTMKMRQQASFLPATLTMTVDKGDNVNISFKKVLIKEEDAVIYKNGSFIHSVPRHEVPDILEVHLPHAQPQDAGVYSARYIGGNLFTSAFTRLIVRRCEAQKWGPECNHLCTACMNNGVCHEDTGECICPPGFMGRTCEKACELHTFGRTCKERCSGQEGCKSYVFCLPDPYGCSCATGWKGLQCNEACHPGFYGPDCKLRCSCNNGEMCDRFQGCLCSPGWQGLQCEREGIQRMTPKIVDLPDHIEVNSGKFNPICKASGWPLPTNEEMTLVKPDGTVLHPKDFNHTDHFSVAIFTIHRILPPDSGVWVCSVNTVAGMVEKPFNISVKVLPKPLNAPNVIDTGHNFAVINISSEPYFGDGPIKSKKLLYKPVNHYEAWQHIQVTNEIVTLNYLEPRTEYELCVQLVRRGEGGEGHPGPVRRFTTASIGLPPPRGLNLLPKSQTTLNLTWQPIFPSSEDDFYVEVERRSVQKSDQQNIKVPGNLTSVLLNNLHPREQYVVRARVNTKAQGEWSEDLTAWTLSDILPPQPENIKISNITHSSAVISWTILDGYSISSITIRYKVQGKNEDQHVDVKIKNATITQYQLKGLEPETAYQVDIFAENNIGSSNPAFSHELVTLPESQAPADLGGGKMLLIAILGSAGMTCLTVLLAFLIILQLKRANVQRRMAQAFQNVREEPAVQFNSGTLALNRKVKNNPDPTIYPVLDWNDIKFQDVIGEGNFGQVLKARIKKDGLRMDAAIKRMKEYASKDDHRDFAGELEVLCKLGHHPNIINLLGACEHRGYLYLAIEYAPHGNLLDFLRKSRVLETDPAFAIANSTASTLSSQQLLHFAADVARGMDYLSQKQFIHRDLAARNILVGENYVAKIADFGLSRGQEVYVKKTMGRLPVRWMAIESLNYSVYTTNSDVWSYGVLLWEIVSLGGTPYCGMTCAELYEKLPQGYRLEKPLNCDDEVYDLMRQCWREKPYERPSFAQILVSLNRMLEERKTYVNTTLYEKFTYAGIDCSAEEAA

[13] = target: Vascular endothelial growth factor receptor 2 (Homo sapiens) (UniProt P35968); assay: Inhibition of KDR at 1 uM
[14] = target: 3-phosphoinositide-dependent protein kinase 1 (Homo sapiens) (UniProt O15530); assay: Inhibition of PDK1 at 1 uM
[15] = Inhibition of PRKA at 1 uM
[16] = Drug level in tumor tissue of human A375 cells xenografted nude mouse at 25 mg/kg, po after 24 hrs; assay type: ADME, organism-based, Neoplasm, A-375; design: dose 25 mg/kg, route oral; conditions: read-out: Drug uptake
[17] = target: Vascular endothelial growth factor receptor 3 (Homo sapiens) (UniProt P35916); assay: Inhibition of FLT4 at 1 uM
[18] = target: Tyrosine-protein kinase CSK (Homo sapiens) (UniProt P41240); assay: Inhibition of CSK at 1 uM
[19] = target: Platelet-derived growth factor receptor alpha (Homo sapiens) (UniProt P16234); assay: Inhibition of PDGFRA at 1 uM
[20] = target: Glycogen synthase kinase-3 alpha (Homo sapiens) (UniProt P49840); assay: Inhibition of GSK3A at 1 uM
[21] = target: Hepatocyte growth factor receptor (Homo sapiens) (UniProt P08581); assay: Inhibition of MET at 1 uM
[22] = target: Tyrosine-protein kinase ABL1 (Homo sapiens, UniProt P00519); assay: Inhibition of ABL1
[23] = target: Tyrosine-protein kinase Yes (Homo sapiens, UniProt P07947); conditions: 1 uM
[24] = Drug level in plasma of human A375 cells xenografted nude mouse at 25 mg/kg, po after 24 hrs; assay type: ADME, organism-based, A-375; design: dose 25 mg/kg, route oral; conditions: read-out: Drug uptake
[25] = target: Receptor-type tyrosine-protein kinase FLT3 (Homo sapiens) (UniProt P36888); assay: Inhibition of FLT3 at 1 uM
Receptor-type tyrosine-protein kinase FLT3 (Homo sapiens), sequence (P36888 whole entry): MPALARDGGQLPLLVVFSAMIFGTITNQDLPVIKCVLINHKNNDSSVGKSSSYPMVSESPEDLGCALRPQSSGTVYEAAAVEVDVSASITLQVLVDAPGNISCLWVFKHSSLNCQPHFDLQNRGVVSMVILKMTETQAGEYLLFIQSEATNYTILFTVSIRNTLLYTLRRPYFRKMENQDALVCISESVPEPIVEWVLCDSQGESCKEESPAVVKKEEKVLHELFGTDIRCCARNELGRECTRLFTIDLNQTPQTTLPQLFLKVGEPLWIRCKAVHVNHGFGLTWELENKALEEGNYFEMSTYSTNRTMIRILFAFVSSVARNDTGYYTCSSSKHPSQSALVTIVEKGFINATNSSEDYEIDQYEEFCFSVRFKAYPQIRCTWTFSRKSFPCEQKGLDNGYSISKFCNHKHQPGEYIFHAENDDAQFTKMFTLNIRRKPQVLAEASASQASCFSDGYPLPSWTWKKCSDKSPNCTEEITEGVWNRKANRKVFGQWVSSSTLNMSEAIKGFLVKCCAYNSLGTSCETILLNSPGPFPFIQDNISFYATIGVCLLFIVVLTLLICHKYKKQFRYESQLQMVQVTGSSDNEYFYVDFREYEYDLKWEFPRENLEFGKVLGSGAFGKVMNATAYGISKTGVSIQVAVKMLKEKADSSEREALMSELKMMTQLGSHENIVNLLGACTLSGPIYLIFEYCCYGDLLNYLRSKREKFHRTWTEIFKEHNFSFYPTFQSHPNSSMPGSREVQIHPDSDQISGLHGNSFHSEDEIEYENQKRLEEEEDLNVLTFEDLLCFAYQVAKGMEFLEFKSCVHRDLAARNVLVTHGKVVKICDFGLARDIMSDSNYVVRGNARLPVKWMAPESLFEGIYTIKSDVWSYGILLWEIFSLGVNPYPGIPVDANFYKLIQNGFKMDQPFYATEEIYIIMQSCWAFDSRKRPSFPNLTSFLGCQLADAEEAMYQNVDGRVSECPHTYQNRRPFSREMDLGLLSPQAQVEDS

[26] = target: Rho-associated protein kinase 1 (Homo sapiens) (UniProt Q13464); assay: Inhibition of ROCK1 at 1 uM
[27] = target: Serine/threonine-protein kinase Chk2 (Homo sapiens) (UniProt O96017); assay: Inhibition of CHEK2 at 1 uM
Ephrin type-A receptor 1 = Ephrin type-A receptor 1 (Homo sapiens, UniProt P21709); assay: Inhibition of EPHA1
[28] = target: Serine/threonine-protein kinase B-raf (Homo sapiens, UniProt P15056); assay: Inhibition of BRAF
Serine/threonine-protein kinase B-raf, sequence (P15056 whole entry): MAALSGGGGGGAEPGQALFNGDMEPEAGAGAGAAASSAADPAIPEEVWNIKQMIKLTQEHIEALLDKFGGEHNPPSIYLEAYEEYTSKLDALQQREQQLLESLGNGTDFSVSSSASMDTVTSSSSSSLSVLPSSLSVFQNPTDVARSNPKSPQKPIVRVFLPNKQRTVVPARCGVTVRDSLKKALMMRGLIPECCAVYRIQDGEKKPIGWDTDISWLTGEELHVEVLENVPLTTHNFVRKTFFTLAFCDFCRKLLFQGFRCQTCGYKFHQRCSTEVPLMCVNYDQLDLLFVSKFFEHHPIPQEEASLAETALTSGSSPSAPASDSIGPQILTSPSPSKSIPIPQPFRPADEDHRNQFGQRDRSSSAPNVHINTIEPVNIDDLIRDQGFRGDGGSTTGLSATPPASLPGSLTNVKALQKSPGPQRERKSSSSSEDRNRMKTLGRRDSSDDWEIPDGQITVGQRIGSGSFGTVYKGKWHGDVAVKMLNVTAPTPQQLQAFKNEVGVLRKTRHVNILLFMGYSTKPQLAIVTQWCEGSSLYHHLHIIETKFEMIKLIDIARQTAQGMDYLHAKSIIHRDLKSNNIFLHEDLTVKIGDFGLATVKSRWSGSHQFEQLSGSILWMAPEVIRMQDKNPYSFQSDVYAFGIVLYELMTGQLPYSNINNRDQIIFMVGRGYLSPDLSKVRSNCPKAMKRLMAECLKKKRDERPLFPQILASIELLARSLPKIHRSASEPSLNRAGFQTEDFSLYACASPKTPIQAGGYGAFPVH

[29] = target: Fibroblast growth factor receptor 1 (Homo sapiens) (UniProt P11362); assay: Inhibition of FGFR1 at 1 uM
Fibroblast growth factor receptor 1 (Homo sapiens), sequence (P11362 22-822 limits assumed): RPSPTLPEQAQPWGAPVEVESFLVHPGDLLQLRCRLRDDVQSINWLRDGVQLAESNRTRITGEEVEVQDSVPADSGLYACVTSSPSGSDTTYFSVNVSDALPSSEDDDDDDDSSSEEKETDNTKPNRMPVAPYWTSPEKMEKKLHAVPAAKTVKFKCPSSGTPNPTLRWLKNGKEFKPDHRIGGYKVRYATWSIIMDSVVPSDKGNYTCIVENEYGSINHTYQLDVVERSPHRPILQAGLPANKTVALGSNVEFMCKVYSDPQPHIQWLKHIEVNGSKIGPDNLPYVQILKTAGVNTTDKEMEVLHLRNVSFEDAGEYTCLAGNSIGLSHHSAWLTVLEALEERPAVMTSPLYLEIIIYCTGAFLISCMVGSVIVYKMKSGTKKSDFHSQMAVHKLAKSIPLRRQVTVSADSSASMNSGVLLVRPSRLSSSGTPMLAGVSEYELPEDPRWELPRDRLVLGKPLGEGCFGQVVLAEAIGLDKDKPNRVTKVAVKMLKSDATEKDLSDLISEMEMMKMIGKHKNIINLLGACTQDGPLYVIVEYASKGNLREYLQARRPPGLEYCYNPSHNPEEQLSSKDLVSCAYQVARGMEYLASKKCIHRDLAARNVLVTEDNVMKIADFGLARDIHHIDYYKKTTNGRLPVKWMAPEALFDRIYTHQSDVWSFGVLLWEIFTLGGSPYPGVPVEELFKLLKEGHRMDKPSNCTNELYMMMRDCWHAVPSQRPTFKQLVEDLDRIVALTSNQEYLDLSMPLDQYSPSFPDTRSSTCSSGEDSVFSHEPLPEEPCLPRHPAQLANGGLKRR

Mus musculus [30] = assay: Inhibition of BRAF-mediated ERK phosphorylation in human A375 cells xenografted nude mouse at 50 mg/kg, iv after 24 hrs; assay type: functional, organism-based; design: dose 50 mg/kg; conditions: A-375
[31] = Inhibition of MAP3K at 1 uM
[32] = target: Protein kinase C gamma type (Homo sapiens) (UniProt P05129); assay: Inhibition of PRKCG at 1 uM

inhibition [1]: 25%
inhibition [2]: 9%
half-life [3]: > 30 min
inhibition [4]: 10%
Vd [5]: 4.7 L/kg
IC50 (A-375 [7]): 24 nM
inhibition [8]: 8%
inhibition [10]: 6%
inhibition [11]: 14%
IC50 [12]: 145 nM
inhibition (Angiopoietin-1 receptor): 81%
inhibition [13]: 39%
inhibition [14]: 3%
inhibition [15]: 18%
concentration at 24 h [16]: 6.1 µM
inhibition [17]: 17%
inhibition [18]: 19%
inhibition [19]: 5%
inhibition [20]: 34%
inhibition [21]: 66%
IC50 [22]: 286 nM
inhibition [23]: 68%
concentration at 24 h [24]: 60 nM
inhibition [25]: 23%
inhibition [26]: 3%
inhibition [27]: 7%
IC50 (Ephrin type-A receptor 1): 95.3 nM
IC50 [28]: 0.16 nM
inhibition [29]: 63%
inhibition [31]: 4%
inhibition [32]: 15%
SMILES: CN1C[C@@H]2C[C@H]1CN2c1cc(F)c(-c2ccnc3c(-c4cccc5[nH]ncc45)c(-c4ccncc4)nn23)c(F)c1
inhibition (Mus musculus [6]): Active
inhibition in vivo at 7.5 mg/kg (A-375 [9]): 39%
TGI (COLO 205): Active
inhibition (Mus musculus [30]): Active
